Assay results: ChEMBL document CHEMBL4196195, “( R)- N-(1-Methyl-2-hydroxyethyl)-13-( S)-methyl-arachidonamide (AMG315): A Novel Chiral Potent Endocannabinoid Ligand with Stability to Metabolizing Enzymes” (J Med Chem, 2018)
Activity calls are given as the source filed them.

What was measured:
Cannabinoid receptor 1 [1] = target: T1, Cannabinoid receptor 1 (Rattus norvegicus, UniProt P20272); assay: Displacement of [3H]CP-55,940 from CB1 receptor in rat brain membranes in presence of FAAH inhibitor PMSF by radioligand binding assay; type: cell membranes, Membrane
Cannabinoid receptor 1 [2] = target: T1, Cannabinoid receptor 1; assay: Displacement of [3H]CP-55,940 from CB1 receptor in rat brain membranes in absence of FAAH inhibitor PMSF by radioligand binding assay; type: cell membranes, Membrane
Cannabinoid receptor 2 [3] = target: Cannabinoid receptor 2 (Homo sapiens, UniProt P34972); assay: Displacement of [3H]CP-55,940 from human CB2 receptor expressed in HEK293 cell membranes in absence of FAAH inhibitor PMSF by radioligand binding assay
Cannabinoid receptor 2 [4] = target: Cannabinoid receptor 2 (Mus musculus, UniProt P47936); assay: Displacement of [3H]CP-55,940 from mouse CB2 receptor expressed in HEK293 cell membranes in absence of FAAH inhibitor PMSF by radioligand binding assay
Outline: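 Membranes from HEK293 cells expressing human or mouse CB2 (preparations lacking FAAH activity), competing against [3H]CP-55,940. IC50 by nonlinear regression, converted to Ki. Three independent experiments run in triplicate; Ki is the mean of the three.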

Cannabinoid receptor 1 [5] = target: T1, Cannabinoid receptor 1; assay: Agonist activity at rat CB1 receptor expressed in HEK293 cells assessed as inhibition of forskolin-induced cAMP accumulation incubated for 30 mins; type: functional, cell-based
Outline: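 HEK293 cells stably expressing rCB1, harvested with nonenzymatic dissociation reagent, washed in HBSS, 1000–1500 cells/well. Test compound at various concentrations with forskolin (2 μM final) in stimulation buffer, 30 min at room temperature. cAMP read by TR-FRET (Eu-cAMP tracer plus ULight anti-cAMP, 60 min room temperature). Forskolin-stimulated cAMP set to 100%. EC50 from nonlinear regression; two independent experiments in triplicate.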

[6] = target: Cannabinoid receptor 1 (Rattus norvegicus) (UniProt P20272); assay: Agonist activity at rat CB1 receptor expressed in HEK293 cells assessed as inhibition of forskolin-induced cAMP accumulation incubated for 30 mins relative to 500 nM CP-55,940; type: functional, cell-based
[7] = target: T2, FAAH (fatty-acid amide hydrolase 1) (Homo sapiens, UniProt O00519); assay: Stability assessed as human FAAH-mediated compound hydrolysis by LC-MS/MS analysis; type: ADME; settings: human FAAH (fatty-acid amide hydrolase 1), read-out: Stability
T2 sequence (O00519 whole entry): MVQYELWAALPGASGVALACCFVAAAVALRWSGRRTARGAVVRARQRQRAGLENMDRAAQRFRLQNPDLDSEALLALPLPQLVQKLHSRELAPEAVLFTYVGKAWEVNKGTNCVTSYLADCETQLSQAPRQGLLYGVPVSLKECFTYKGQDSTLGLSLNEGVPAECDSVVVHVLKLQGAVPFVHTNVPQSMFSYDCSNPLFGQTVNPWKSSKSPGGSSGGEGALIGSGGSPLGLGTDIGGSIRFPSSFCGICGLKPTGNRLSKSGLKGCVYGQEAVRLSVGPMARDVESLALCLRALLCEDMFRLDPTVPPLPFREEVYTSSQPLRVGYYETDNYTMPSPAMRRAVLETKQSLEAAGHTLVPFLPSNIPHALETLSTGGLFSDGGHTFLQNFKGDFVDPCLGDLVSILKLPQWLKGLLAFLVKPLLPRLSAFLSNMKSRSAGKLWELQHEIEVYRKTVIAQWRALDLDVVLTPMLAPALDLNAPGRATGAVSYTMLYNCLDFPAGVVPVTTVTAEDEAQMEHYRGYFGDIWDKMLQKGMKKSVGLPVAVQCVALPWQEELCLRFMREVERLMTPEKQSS
Outline: (§1)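 Expressed, partially purified rat or human FAAH incubated with compound, or AEA as reference substrate, for 30 min. Aliquots at time points quenched in acetonitrile to precipitate protein. Remaining compound measured by LC-MS/MS on a cyano column with 10 mM ammonium acetate pH 7.3/methanol at 0.5 mL/min.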

[8] = target: T3, Prostaglandin G/H synthase 2 (Mus musculus, UniProt Q05769); assay: Stability assessed as mouse COX2-mediated compound oxidation by measuring oxygen consumption by polarographic assay; type: ADME
T3 sequence (Q05769 whole entry): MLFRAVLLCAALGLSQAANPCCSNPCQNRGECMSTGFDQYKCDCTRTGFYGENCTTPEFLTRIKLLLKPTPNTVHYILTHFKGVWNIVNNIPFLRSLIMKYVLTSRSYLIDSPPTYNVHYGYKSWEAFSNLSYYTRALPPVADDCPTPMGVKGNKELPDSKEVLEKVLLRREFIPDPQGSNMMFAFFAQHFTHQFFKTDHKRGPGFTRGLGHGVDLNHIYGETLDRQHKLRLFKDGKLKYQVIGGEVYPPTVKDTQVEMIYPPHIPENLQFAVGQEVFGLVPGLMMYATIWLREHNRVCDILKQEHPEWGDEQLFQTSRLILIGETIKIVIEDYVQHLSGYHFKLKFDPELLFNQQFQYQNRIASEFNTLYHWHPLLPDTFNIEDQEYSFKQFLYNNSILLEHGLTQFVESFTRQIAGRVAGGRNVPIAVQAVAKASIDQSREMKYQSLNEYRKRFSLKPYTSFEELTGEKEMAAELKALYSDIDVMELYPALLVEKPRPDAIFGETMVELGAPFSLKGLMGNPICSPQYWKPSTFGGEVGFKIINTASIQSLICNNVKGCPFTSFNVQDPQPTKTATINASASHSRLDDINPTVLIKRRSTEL

[9] = target: T2, FAAH (fatty-acid amide hydrolase 1); assay: Stability assessed as half life for human FAAH-mediated compound hydrolysis by LC-MS/MS analysis; type: ADME; settings: human FAAH (fatty-acid amide hydrolase 1); outline: as §1
[10] = target: T4, FAAH (fatty-acid amide hydrolase 1) (Rattus norvegicus, UniProt P97612); assay: Stability assessed as rat FAAH-mediated compound hydrolysis by LC-MS/MS analysis; type: ADME; settings: rat FAAH (fatty-acid amide hydrolase 1), read-out: Stability; outline: as §1
T4 sequence (P97612 whole entry): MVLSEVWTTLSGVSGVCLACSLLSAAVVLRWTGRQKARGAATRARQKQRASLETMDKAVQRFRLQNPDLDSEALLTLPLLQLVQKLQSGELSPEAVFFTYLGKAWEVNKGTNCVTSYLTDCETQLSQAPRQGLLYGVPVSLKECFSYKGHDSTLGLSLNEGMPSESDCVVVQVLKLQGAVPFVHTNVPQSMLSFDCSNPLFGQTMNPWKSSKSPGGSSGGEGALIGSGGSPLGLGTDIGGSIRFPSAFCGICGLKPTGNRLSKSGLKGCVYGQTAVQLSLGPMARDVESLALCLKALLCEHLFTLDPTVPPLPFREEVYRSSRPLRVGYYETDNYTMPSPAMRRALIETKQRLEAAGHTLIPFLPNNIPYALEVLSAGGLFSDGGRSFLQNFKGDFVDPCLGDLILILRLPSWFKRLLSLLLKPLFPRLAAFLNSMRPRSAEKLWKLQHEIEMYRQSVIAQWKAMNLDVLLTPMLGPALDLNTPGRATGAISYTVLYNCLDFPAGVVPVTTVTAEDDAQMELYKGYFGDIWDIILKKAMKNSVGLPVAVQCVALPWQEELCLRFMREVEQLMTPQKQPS

Mus musculus [11] = assay: Antiallodynic activity in CD1 mouse model of CFA-induced inflammatory pain assessed as increase in CFA-reduced mechanical paw withdrawal threshold at 20 mg/kg, ip measured at 120 mins post injection; type: functional, organism-based
Outline: (§2)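 Adult male mice (39 ± 10 g), wild-type CD1 or CB1 KO on CD1 background, single housed. CFA:saline 1:1 (20 μL) injected intraplantar into right hind paw; 48 h allowed before dosing. Drug given ip in 5 mL/kg, vehicle group included. Electronic von Frey (90 g probe) after ≥30 min habituation, read in duplicate per paw, at baseline, 48 h post-CFA and 10, 30, 60, 120 min post-dose. Two-way mixed ANOVA with Bonferroni post hoc tests.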

Mus musculus [12] = assay: Antiallodynic activity in CD1 mouse model of CFA-induced inflammatory pain assessed as increase in CFA-reduced mechanical paw withdrawal threshold at 20 mg/kg, ip measured at 10 mins post injection; type: functional, organism-based; outline: as §2
Mus musculus [13] = assay: Antiallodynic activity in CD1 mouse model of CFA-induced inflammatory pain assessed as increase in CFA-reduced mechanical paw withdrawal threshold at 20 mg/kg, ip measured at 60 mins post injection; type: functional, organism-based; outline: as §2
Mus musculus [14] = assay: Antiallodynic activity in CD1 mouse model of CFA-induced inflammatory pain assessed as increase in CFA-reduced mechanical paw withdrawal threshold at 20 mg/kg, ip measured up to 30 mins post injection; type: functional, organism-based; outline: as §2
Mus musculus [15] = assay: Antiallodynic activity in CD1 mouse model of CFA-induced inflammatory pain assessed as increase in CFA-reduced mechanical paw withdrawal threshold at 20 mg/kg, ip measured at 30 mins post injection; type: functional, organism-based; outline: as §2
[16] = target: T4, FAAH (fatty-acid amide hydrolase 1); assay: Stability assessed as half life for rat FAAH-mediated compound hydrolysis by LC-MS/MS analysis; type: ADME; settings: rat FAAH (fatty-acid amide hydrolase 1); outline: as §1

Chain of Cannabinoid receptor 2 (Homo sapiens, UniProt P34972) (P34972 whole entry): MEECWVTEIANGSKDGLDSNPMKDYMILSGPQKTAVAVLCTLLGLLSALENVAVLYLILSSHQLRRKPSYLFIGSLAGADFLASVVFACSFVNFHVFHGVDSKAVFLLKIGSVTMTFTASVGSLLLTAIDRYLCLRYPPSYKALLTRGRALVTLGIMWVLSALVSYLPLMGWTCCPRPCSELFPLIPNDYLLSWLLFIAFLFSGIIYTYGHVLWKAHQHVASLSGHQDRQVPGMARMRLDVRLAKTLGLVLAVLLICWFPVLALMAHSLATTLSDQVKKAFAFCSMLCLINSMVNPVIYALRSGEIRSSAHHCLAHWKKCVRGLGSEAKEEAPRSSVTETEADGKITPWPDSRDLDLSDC
T1 sequence (P20272 whole entry): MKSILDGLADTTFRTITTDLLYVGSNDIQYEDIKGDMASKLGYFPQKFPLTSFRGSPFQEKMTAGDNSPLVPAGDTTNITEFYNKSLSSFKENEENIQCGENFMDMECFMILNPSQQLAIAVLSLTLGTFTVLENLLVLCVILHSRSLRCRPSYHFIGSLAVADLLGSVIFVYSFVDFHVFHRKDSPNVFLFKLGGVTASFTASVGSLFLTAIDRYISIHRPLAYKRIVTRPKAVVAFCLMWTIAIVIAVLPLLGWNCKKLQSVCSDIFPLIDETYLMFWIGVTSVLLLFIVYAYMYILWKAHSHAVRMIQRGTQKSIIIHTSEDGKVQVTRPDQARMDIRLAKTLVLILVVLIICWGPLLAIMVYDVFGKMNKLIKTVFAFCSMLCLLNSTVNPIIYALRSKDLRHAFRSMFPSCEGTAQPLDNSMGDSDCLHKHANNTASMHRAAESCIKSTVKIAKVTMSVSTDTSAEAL
Chain of Cannabinoid receptor 1 (Rattus norvegicus) (P20272 whole entry): as above
Chain of Cannabinoid receptor 2 (Mus musculus, UniProt P47936) (P47936 whole entry): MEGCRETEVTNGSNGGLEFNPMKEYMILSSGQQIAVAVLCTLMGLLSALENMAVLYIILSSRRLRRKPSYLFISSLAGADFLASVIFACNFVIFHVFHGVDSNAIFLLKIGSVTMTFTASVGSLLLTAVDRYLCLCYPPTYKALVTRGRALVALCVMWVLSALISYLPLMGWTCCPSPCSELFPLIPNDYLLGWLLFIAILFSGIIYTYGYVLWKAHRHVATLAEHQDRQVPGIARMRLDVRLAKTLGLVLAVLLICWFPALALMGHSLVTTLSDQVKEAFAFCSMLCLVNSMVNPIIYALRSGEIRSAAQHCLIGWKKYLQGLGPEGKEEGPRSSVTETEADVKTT

Structure (SMILES)	Ki (Cannabinoid receptor 1 [1]) [µM]	Ki (Cannabinoid receptor 1 [2]) [µM]	Ki (Cannabinoid receptor 2 [3]) [µM]	Ki (Cannabinoid receptor 2 [4]) [µM]	EC50 (Cannabinoid receptor 1 [5]; read-out: EC50) [µM]	Emax [6]	Stability [8]	also measured
CCCCC/C=C\C/C=C\[C@H](C)/C=C\C/C=C\CCCC(=O)NCCO	> 1	> 1	> 1	> 1				
CCCCC/C=C\[C@H](C)/C=C\C/C=C\C/C=C\CCCC(=O)NC1CCC1	0.0231	0.0176	0.0068	0.09	0.0361	92%	Stable	half-life [7]: 30 min
C[C@H](/C=C\C/C=C\C/C=C\CCCC(=O)N[C@H](C)CO)/C=C\CCCOc1ccccc1	0.083	0.065	0.286	> 1				
CCCCC/C=C\[C@H](C)/C=C\C/C=C\C/C=C\CCCC(=O)NC1CC1	0.0015	0.0147	0.0043	0.0575	0.0003	88%	Stable	half-life [9]: 25.2 min
C[C@H](/C=C\C/C=C\C/C=C\CCCC(=O)NC1CC1)/C=C\CCCCCN=C=S	0.0156	0.0203	0.0221	0.0477				
CCCCC/C=C\C/C=C\C/C=C\[C@@H](C)/C=C\CCCC(=O)N[C@H](C)CO	0.0214	0.0293	0.12	> 1	0.0583	98%	Stable	
CCCCC/C=C\[C@H](C)/C=C\C/C=C\C/C=C\CCCC(=O)NCCO	0.0048	> 1	0.0505	0.137	0.0132	88%	Stable	half-life [9]: 13.5 min
CCCCC/C=C\[C@H](C)/C=C\C/C=C\C/C=C\CCCC(=O)NC1CCCC1	0.079	0.123	0.139	0.387				half-life [7]: 30 min
CCCCC/C=C\C/C=C\C/C=C\[C@H](C)/C=C\CCCC(=O)N[C@H](C)CO	0.0022	0.0046	0.0128	0.0198	0.0284	100%	Stable	half-life [10]: 30 min; half-life [7]: 30 min
CCCCC/C=C\C/C=C\C/C=C\[C@H](C)/C=C\CCCC(=O)NCCO	0.0017	0.326	0.0247	0.0075	0.0048	100%	Stable	
CCCCC/C=C\C/C=C\C/C=C\[C@@H](C)/C=C\CCCC(=O)NCCO	0.52	> 1	0.188	> 1		inactive	Stable	EC50 (Cannabinoid receptor 1 [5]; hek293): Not Active
CCCCC/C=C\C/C=C\[C@@H](C)/C=C\C/C=C\CCCC(=O)NCCO	> 1	> 1	> 1	> 1				
C[C@H](/C=C\C/C=C\C/C=C\CCCC(=O)NC1CC1)/C=C\CCCCCN=[N+]=[N-]	0.0063	0.0105	0.0085	0.0133	0.0019	85%		
C#CCNC(=O)CCC/C=C\C/C=C\C/C=C\[C@@H](C)/C=C\CCCCC	0.0043	0.0086	0.0112	0.074	0.0104	89%		half-life [7]: 30 min
CCCCC/C=C\[C@H](C)/C=C\C/C=C\C/C=C\CCCC(=O)NCCCl	0.0039	0.0453	0.0104	0.401				
CCCCC/C=C\[C@@H](C)/C=C\C/C=C\C/C=C\CCCC(=O)N[C@H](C)CO	> 1	> 1		> 1				
CCCCC/C=C\C/C=C\C/C=C\C/C=C\CCCC(=O)N[C@H](C)CO [METHANANDAMIDE]				> 1				Activity (Mus musculus [11]): inactive; Activity (Mus musculus [12]): Active; Activity (Mus musculus [13]): Active; Activity (Mus musculus [14]): Active
CCCCC/C=C\[C@@H](C)/C=C\C/C=C\C/C=C\CCCC(=O)NCCO	> 1	> 1	> 1	> 1		inactive		EC50 (Cannabinoid receptor 1 [5]; hek293): Not Active
CCCCC/C=C\C/C=C\C/C=C\C/C=C\CCCC(=O)NCCO [ANANDAMIDE]				> 1		61%		Activity (Mus musculus [15]): inactive; half-life [16]: 12.1 min; Activity (Mus musculus [12]): Active; half-life [9]: 13.2 min
